Rows were chosen to be rich in hits. Some 1.8% of all compounds tested hit in one or more screens of this group.
NPY Y1 blocker: blocks the human neuropeptide Y Y1 receptor; P25929; HEK293-CNG Y1 cells, membrane potential fluorescence; NPY at EC95, then isoproterenol; inhibition, % at 3.6 µM; 1% of 200,000 active; AID 1040;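 active = inhibition above the campaign mean inhibition of all tested compounds plus 3 SD, cut at about 20% in these data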;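 note: 0% = DMSO wells given NPY plus isoproterenol and 100% = isoproterenol alone without NPY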
Target sequence (P25929 whole entry, looked up): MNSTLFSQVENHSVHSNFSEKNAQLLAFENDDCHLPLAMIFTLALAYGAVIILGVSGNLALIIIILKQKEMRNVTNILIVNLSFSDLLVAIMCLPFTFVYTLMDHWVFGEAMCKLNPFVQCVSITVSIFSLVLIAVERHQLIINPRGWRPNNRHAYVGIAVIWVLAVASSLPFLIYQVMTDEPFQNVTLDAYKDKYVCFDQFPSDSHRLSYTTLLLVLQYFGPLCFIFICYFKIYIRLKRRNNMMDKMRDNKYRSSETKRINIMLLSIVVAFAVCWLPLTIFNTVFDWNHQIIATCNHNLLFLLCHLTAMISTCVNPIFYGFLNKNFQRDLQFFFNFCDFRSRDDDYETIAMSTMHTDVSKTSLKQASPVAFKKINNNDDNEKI
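Material: HEK293 Y1/CNG channel cell line; also added: NPY (25 nM), isoproterenol (1 µM), Ro 20-1724 (25 µM); doses: one concentration, 3.6 µM, in 0.4% DMSO; schedule: compound incubation 1 h at room temperature, readout 45 min post-stimulation; technique: membrane potential fluorescence; measure: fluorescence ratio normalized to % inhibition between controls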
NPY1 pot ag: potentiates or activates human NPY-Y1 receptor. 0.37% of 220,000 active. NPY-Y1 expressing cells, potentiator/agonist activation. activation, % at 3.6 µM; in the data active = activation above about 33%, passing the limit was not always enough;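 note: cells stimulated with NPY at EC10 then isoproterenol at EC100; 0% = low agonist plus stimulus and 100% = saturating agonist plus stimulus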
NPY Y2 blocker: antagonists of human neuropeptide Y receptor Y2. P49146. NPY-Y2 expressing cells, antagonist mode. inhibition, % at 2.7 µM. 0.99% of 140,000 active. AID 793; in the data active = inhibition above about 17%;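 note: 0% = vehicle with agonist challenge and 100% = reference antagonist with challenge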
NPY-Y2 PAM-ag: potentiators or agonists of human neuropeptide Y receptor Y2 | P49146 | cells expressing NPY-Y2, potentiator/agonist read-out | activation, % at 3.6 µM | 0.45% of 220,000 active; in the data active = activation above about 27%;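 note: cells stimulated with NPY near EC25 plus isoproterenol at EC100; 0% = vehicle plus submaximal agonist and 100% = vehicle plus saturating agonist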
NPY1 antag ctr: human NPY-Y1 antagonism in NPY-Y2 counter-screen; shares compounds with NPY Y2 blocker; cell-based NPY-Y1 antagonism counterscreen; inhibition, % at 3.6 µM; 19% of 710 active; AID 1256; in the data active = inhibition above about 20%;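 note: cells challenged with NPY then isoproterenol with cAMP sensed through a CNG channel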
NPY-Y2 ant conf: confirmation of human neuropeptide Y receptor Y2 antagonists | shares compounds with NPY Y2 blocker | HEK293 NPY-Y2 CNG channel, membrane potential fluorescence | inhibition, % at 2.8 µM | 32% of 710 active;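 active = mean inhibition of triplicate wells above the hit cutoff set in the primary screen, cut at about 17% in these data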;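 note: 0% = DMSO with NPY challenge and 100% = BIIE0246 high control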
An asterisk follows results filed as active; nt = no result shown.

SMILES	NPY Y1 blocker	NPY1 pot ag	NPY Y2 blocker	NPY-Y2 PAM-ag	NPY1 antag ctr	NPY-Y2 ant conf
Nc1c(-c2n[nH]c(=S)n2-c2ccc(Cl)cc2Cl)cnn1-c1ccccc1	nt	-36	nt	-5	nt	nt
Cc1cccc(-c2nnc3sc(-c4ccccc4C)nn23)c1	7	-40	19*	-9	7	13
O=C(CSc1nc2ccccc2s1)NCCOc1ccc(Cl)cc1	15	-49	20*	-41	12	14
CC(C)CNC(=S)Nc1ccc(Oc2ccccc2)cc1	-11	34	-2	18	nt	nt
CCCCN1C2=NCCCN2c2cc(C)c(C)cc21	13	-13	22*	-6	11	6
CCn1c(SCC(=O)NCc2ccco2)nnc1C(C)C	-5	16	23*	9	0	1
Cc1ccc(N(C)S(=O)(=O)c2cccc(C(=O)Nc3nc4ccccc4[nH]3)c2)cc1	10	-2	23*	-17	42*	20*
CC(=O)c1ccc(OCC(O)CN2CCN(Cc3ccccc3)CC2)cc1 (stereo not given)	2	-16	4	9	nt	nt
Cc1ccc(OCCNC(=O)/C=C/c2ccc([N+](=O)[O-])cc2)cc1C	17	-28	18*	-8	11	15
Cc1ccccc1NC(=O)c1cccc2nc3ccccc3nc12	-6	20	19*	6	-2	-4
S=C(Nc1cccnc1)Nc1ccccc1Br	3	-4	nt	-6	nt	nt
CC1=NN(C(=O)COc2ccc(C)c(C)c2)C(O)(c2ccccc2)C1 (stereo not given)	2	-10	9	3	nt	nt
COc1ccc(-c2nc(C#N)c(NC(C)c3ccccc3)o2)cc1OC (stereo not given)	14	4	21*	-17	17	34*
C/C(=N\NC(=O)c1ccccc1[N+](=O)[O-])c1ccc(Br)s1	0	8	nt	19	nt	nt
O=C1N(Cc2cccc(Cl)c2)C[C@@H]2C[C@@H](c3cccn3-c3ccccn3)N3CCC[C@@]123	19	-9	nt	-15	nt	nt
Cc1nn(C(C)(C)C)c(OC(=O)c2ccc(Br)o2)c1Sc1ccccc1	6	8	18*	10	5	16
CCOc1ccc(C(=O)NC(=S)Nc2ccc(N3CCCCC3)cc2)cc1[N+](=O)[O-]	-1	-12	29*	-7	78*	91*
O=C(C[n+]1ccc(CCSc2ccc(F)cc2)cc1)c1ccccc1	17	1	nt	-9	nt	nt
CCC(C)N(C(=O)COC(=O)/C=C/c1ccc(O)c(OC)c1)C1CCS(=O)(=O)C1 (stereo not given)	4	9	18*	-1	1	0
CCOC(=O)Cn1nc(-c2ccccc2)c2cnc3ccc(C)cc3c21	3	-35	24*	7	24*	19*
CCOC(=O)c1[nH]ncc1CN1CCN(Cc2ccc(C)cc2)C(CCO)C1 (stereo not given)	5	6	nt	-9	nt	nt
O=C(NC1CC1)c1cc(-c2ccccn2)nc2ccccc12	-1	-7	3	-10	nt	nt
COc1cc(/C=N/NC(N)=O)ccc1OCC(=O)Nc1ccc(C)c(C)c1	-1	-14	18*	-16	11	34*
CN(C)c1ccc(/C=N/OC(=O)Nc2ccccc2Cl)cc1	-1	-27	nt	-6	nt	nt
Cc1ccc(-c2nn3cnnc3c3ccccc23)cc1	0	-9	nt	-5	nt	nt
SMILES	NPY Y1 blocker	NPY1 pot ag	NPY Y2 blocker	NPY-Y2 PAM-ag	NPY1 antag ctr	NPY-Y2 ant conf
O=C(COc1ccccc1)N1CCc2ccccc21	0	24	2	-3	nt	nt
CCN(CC)S(=O)(=O)c1cccc2cccnc12	1	10	-2	3	nt	nt
O=C(N/C=C/n1cnc2cc(C(F)(F)F)ccc21)c1ccccc1	-4	-16	nt	-16	nt	nt
CCc1n[nH]c(=S)n1/N=C/c1cc(Br)c(OC)cc1OC	2	-16	21*	2	6	18*
CCCc1cc(-c2n[nH]c(=S)n2C(C)c2ccccc2)cs1 (stereo not given)	18	-10	20*	-21	15	11
Nc1c2c(nc3sc4c(c13)CCCC4)CCCCCC2	7	-10	19*	0	14	18*
O=C(Nc1cccc(Cl)c1N1CCCC1)c1ccc([N+](=O)[O-])o1	5	12	nt	5	nt	nt
CCOC(=O)NC(=O)CSc1nnnn1-c1ccc(Cl)cc1	6	15	1	5	nt	nt
Clc1ccc(CN2C3=NCCCN3c3ccccc32)cc1Cl	21*	-22	nt	-18	nt	nt
CC(=O)NC1C(=O)N(Cc2ccccc2)c2ccc(Br)cc21 (stereo not given)	nt	-5	nt	-12	nt	nt
COc1ccc(C2Nc3cc(OC)ccc3-n3cccc32)cc1 (stereo not given)	nt	-14	nt	11	nt	nt
Cc1ccccc1OCCCSc1nc2ccccc2[nH]1	7	-12	17*	8	4	2
CCC(Oc1ccc2c(=O)c(-c3ccccc3OC)coc2c1)C(=O)OCc1ccccc1 (stereo not given)	2	-17	37*	-18	6	66*
Cc1ccc(OCCn2cnc(Cl)c2Cl)cc1	4	13	nt	-12	nt	nt
O=C(Cn1c(N2CCN(c3ccccc3)CC2)nc2ccccc21)c1ccccc1	-4	4	18*	2	-4	-5
O=C(NCc1ccco1)NC1CCCCC1	6	-6	4	-1	nt	nt
Cc1n[nH]c(=S)n1/N=C/c1ccccc1OCc1ccc(Cl)cc1Cl	-1	-16	17*	-11	27*	54*
O=C(NCc1ccco1)C(c1cccnc1)N(C(=O)Cn1nnc2ccccc21)c1ccc(F)cc1 (stereo not given)	-5	7	2	10	nt	nt
CCNc1cc(Cl)nc(SC)n1	7	7	25*	4	-1	1
COc1ccc(S(=O)(=O)N2CCC(CN3C(=O)c4cccc5cccc(c45)C3=O)CC2)cc1	6	-48	23*	-5	8	15
Cc1ccc([N+](=O)[O-])cc1NC(=O)c1ccc(-c2ccccc2)cc1	19	-32	22*	-6	9	12
O=C(O)C1C2C=CC3(CN(Cc4ccncc4)C(=O)C13)O2 (stereo not given)	-2	8	2	-3	nt	nt
CC(C)(C)NC(=O)CN(C(=O)C(=O)Nc1ccc2c(c1)OCCO2)C(C)(C)C	1	-4	nt	9	nt	nt
Cc1cc(N2CCC(C)CC2)nc(NCc2ccccc2)n1	14	-37	17*	-20	33*	33*
COc1ccc2c(c1)c(C(=O)N/N=C/c1ccc(OC)c(OC)c1)c(C)n2C	0	-7	2	-3	nt	nt
